This note sets out measurements from ChEMBL document CHEMBL1127053, “3,4-Dimethyl-4-(3-hydroxyphenyl)piperidines: opioid antagonists with potent anorectant activity” (J Med Chem, 1993).

Test [1] addresses Mu-type opioid receptor (Cavia porcellus) (UniProt P97266). To be noted: Ileum, 2 nM.
Test [2] deals with T1, Adrenergic receptor alpha-1 (Rattus norvegicus, UniProt P15823+P23944+P43140).
T1 sequence (P15823 whole entry): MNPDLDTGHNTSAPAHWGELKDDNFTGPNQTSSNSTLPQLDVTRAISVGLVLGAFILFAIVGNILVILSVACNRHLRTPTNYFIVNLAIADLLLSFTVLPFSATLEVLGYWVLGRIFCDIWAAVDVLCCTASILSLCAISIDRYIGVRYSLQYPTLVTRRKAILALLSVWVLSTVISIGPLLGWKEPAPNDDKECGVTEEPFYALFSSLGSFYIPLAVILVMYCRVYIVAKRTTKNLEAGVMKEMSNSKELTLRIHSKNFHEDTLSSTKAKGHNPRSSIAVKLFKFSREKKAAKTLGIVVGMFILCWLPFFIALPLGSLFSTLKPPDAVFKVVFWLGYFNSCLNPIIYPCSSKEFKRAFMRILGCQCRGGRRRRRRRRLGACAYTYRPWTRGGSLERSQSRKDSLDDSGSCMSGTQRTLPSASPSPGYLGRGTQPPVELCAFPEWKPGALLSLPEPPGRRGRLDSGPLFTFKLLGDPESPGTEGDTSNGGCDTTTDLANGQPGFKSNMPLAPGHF
T1 sequence (P23944 whole entry): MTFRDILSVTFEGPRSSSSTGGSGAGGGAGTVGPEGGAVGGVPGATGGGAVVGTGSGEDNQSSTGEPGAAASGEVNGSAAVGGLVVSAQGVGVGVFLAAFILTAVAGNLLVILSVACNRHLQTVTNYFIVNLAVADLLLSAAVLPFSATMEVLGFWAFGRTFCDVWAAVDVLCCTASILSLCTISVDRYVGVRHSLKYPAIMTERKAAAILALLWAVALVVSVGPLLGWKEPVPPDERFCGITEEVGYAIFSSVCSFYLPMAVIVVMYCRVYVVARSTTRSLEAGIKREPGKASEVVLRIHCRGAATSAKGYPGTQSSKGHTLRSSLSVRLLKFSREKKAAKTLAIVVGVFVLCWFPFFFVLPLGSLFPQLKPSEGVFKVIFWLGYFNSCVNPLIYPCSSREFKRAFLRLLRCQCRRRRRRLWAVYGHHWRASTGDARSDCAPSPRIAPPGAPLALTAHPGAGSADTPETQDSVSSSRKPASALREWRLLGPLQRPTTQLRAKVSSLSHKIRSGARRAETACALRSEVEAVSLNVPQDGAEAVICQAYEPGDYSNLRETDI
T1 sequence (P43140 whole entry): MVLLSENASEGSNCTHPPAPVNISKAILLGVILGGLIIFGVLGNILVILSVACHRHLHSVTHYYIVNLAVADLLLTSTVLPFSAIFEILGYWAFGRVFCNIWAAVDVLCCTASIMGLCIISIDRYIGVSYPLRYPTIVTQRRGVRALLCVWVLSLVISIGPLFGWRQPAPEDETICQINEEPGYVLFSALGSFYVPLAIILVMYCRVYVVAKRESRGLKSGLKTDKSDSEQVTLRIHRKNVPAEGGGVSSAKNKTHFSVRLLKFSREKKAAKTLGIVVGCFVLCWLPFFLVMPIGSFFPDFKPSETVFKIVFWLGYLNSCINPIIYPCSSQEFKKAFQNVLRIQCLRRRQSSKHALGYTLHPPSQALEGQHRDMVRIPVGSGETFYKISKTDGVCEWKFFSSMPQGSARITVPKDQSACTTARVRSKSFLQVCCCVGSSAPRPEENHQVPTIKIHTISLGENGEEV
Kind of test: Tested for affinity against alpha-adrenergic using [3H]WB-4101 in rat brain. The test is classed as tissue-based. Put shortly:
(§1)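 Radioligand binding in cortical membranes from male Sprague-Dawley rats (110-150 g). Ligands: [3H]serotonin for 5-HT1, [3H]QNB for muscarinic, [3H]WB4101 for α1, [3H]clonidine for α2, [3H]dihydroalprenolol for β-adrenergic.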

Test [3] has as its target Mu-type opioid receptor (Mus musculus) (UniProt P42866). Kind of test: Antagonistic activity towards morphine induced mu-opioid receptor by mouse writhing assay at 1.25 mg/kg subcutaneously. It is filed as functional, organism-based. On the set-up: dose 1.25 mg/kg. Put shortly:
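Mouse acetic acid writhing: 0.6% acetic acid ip, writhes counted for 10 min starting 5 min after injection. Agonist (morphine 1.25 mg/kg or U50,488 2.5 mg/kg) and antagonist given sc 20 min before acid. 5 mice/point, ≥5 doses varied 2-fold, each mouse used once. AD50 = antagonist dose reducing agonist-induced writhing inhibition to 50%.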
A general note: In writhing tests, fewer writhes than in controls are read as antinociception.

Test [4] concerns the target Serotonin receptor 2a and 2c (5HT2A and 5HT2C) (Rattus norvegicus, UniProt P08909+P14842). Kind of test: Tested for affinity against serotonin 5-HT2 receptor using […] (frontal cortex) in rat brain. The test is classed as tissue-based.
Test [5] has as its target Delta-type opioid receptor (Rattus norvegicus, UniProt P33533). Kind of test: Binding affinity towards delta-opioid receptor by displacement of [3H]DADL in rat brain homogenates. The test is classed as tissue-based. The procedure, abridged: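 Radioligand displacement. Kappa: [3H]EKC, guinea pig cortex, with fentanyl and DADL added to block mu/delta binding. Delta: [3H]DADL, rat brain homogenate.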

A further test has as its target Adrenergic receptor beta (Rattus norvegicus, UniProt P18090+P10608+P26255). Kind of test: Tested for affinity against beta-adrenergic using [3H]dihydroalprenolol in rat brain. The test is classed as tissue-based. Put shortly:
as §1

The target of another test is D(2) dopamine receptor (Rattus norvegicus, UniProt P61169). Kind of test: Tested for affinity against dopamine D2 receptor using […] in rat brain. It is filed as tissue-based.
D(2) dopamine receptor, sequence (P61169 whole entry): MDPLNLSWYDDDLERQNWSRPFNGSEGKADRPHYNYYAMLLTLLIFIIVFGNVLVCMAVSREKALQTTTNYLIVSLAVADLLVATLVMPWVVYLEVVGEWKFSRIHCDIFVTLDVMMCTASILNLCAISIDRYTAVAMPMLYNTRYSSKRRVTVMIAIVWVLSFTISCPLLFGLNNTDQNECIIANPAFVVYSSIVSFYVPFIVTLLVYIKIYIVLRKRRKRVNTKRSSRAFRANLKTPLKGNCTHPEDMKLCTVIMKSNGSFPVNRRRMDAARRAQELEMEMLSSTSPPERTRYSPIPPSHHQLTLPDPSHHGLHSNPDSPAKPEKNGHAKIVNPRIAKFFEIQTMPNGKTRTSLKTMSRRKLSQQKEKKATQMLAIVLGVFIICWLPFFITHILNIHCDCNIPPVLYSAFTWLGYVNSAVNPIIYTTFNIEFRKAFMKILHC
The target in test [6] is Kappa-type opioid receptor (Rattus norvegicus) (UniProt P34975). Kind of test: Antagonism of bremazocine induced kappa receptor diuresis in rats at a concentration of 0.08 mg/kg subcutaneously. The test is classed as functional, organism-based. More on the design: dose 0.08 mg/kg. The procedure, abridged: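 Male Long-Evans hooded rats (350-500 g), reused no more than twice weekly. Bremazocine 0.08 mg/kg sc, test antagonist sc on the opposite side without delay. Rats housed in metabolism cages; urine volume recorded at 2 and 5 h. 3 rats/dose, doses varied 2-fold. AD50 = dose reducing cumulative 5-h induced urination by 50%.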
Kappa-type opioid receptor (Rattus norvegicus), sequence (P34975 whole entry): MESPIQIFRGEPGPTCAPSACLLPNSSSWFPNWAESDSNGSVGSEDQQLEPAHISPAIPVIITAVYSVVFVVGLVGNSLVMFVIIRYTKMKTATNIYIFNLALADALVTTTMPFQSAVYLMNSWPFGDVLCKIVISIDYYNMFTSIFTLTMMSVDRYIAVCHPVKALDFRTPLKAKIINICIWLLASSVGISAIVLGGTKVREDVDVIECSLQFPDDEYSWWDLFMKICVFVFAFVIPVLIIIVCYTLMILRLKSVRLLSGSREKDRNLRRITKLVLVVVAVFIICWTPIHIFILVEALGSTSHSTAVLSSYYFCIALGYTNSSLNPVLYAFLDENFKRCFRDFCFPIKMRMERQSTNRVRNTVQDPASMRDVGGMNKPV

A further test has as its target Dopamine receptor. Kind of test: Tested for affinity against dopamine autoreceptor using [3H]apomorphine in rat brain. It is filed as tissue-based.

Mu-type opioid receptor (Mus musculus), sequence (P42866 whole entry): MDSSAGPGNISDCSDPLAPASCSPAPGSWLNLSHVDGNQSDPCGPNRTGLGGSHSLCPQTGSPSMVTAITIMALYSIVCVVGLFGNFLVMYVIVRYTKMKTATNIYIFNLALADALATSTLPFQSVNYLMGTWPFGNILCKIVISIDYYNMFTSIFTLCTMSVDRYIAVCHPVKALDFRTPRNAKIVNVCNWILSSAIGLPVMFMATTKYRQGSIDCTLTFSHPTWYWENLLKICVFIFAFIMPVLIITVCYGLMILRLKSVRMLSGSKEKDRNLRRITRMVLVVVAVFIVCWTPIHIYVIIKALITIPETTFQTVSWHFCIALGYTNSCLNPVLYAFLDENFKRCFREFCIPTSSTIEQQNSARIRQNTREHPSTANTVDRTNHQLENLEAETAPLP
Delta-type opioid receptor, sequence (P33533 whole entry): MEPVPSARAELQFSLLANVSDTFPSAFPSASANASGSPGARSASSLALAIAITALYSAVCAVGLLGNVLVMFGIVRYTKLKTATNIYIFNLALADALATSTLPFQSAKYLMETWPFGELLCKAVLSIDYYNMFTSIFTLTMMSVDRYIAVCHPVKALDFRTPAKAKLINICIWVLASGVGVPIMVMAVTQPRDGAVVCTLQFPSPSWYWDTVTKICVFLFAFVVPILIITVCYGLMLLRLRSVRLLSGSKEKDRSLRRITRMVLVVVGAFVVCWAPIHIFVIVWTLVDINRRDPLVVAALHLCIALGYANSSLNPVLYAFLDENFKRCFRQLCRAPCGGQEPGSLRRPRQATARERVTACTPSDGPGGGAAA
Mu-type opioid receptor (Cavia porcellus), sequence (P97266 whole entry): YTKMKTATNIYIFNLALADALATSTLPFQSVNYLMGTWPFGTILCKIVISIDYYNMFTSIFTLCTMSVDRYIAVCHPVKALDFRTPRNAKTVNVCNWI

In general, IC50 refers to the concentration at which inhibition is half-maximal. In general, Ki refers to a measure of affinity in units of concentration, obtained from inhibition or displacement. Lower therefore signals a stronger hold on the target. For the compound `C[C@H]1CN(CC[C@H](O)C2CCCCC2)CC[C@@]1(C)c1cccc(O)c1`, the Ke in test [1] was found to be 0.24 nM. For the same compound, the IC50 in test [2] was greater than 5 µM; in [4], greater than 1 µM; at Adrenergic receptor beta, greater than 5 µM; at D(2) dopamine receptor it was greater than 1 µM; on Dopamine receptor, greater than 1 µM. The values for the AD50 in test [3] and in test [6] were 0.015 mg/kg and 0.38 mg/kg, respectively. For the same compound, the affinity in [5] corresponds to a Ki of 0.0052 µM.
